{"data": "Assay results of several laboratories", "target": "BDNF/NT-3 growth factors receptor (NTRK2, Homo sapiens, UniProt Q16620)", "note": "Each line is one published result; the experiments were not run side by side."}
{"SMILES": "COc1cc2ncnc(Nc3ccc(Oc4ccccc4)c(C)c3C)c2cc1OC", "observed": "enzyme activity", "mode": "inhibitor", "tested at": "1 µM", "inhibition": "-3%"}
{"SMILES": "CCCS(=O)(=O)Nc1ccc(F)c(C(=O)c2c[nH]c3ncc(-c4ccc(Cl)cc4)cc23)c1F", "observed": "enzyme activity", "mode": "inhibitor", "tested at": "1 µM", "inhibition": "< 10%"}
{"SMILES": "O=C(Nc1cccc(Cl)c1)Nc1cccc(C(=O)Nc2ccc3[nH]ncc3c2)c1", "observed": "enzyme activity", "mode": "inhibitor", "technique": "FRET", "tested at": "1 µM", "inhibition": "20.2%"}
{"SMILES": "CN1CC(Oc2cnc(C#N)cc2-c2ccn3nc(NC(=O)C4CC4)cc3c2)C1", "observed": "enzyme activity", "mode": "inhibitor", "tested at": "1 µM", "inhibition": "4%"}
{"SMILES": "CNC(=O)c1cc2c(Oc3ccc(NC(=O)C4(C(=O)Nc5ccc(F)cc5)CC4)cc3)ccnc2cc1OC", "observed": "enzyme activity", "mode": "inhibitor", "technique": "radiometric", "tested at": "1 µM", "inhibition": "100%"}
{"SMILES": "CC/C(=N\\NC(=O)NCc1cccc(O)c1)c1ccc(O)c(C)c1O", "observed": "enzyme activity", "mode": "inhibitor", "tested at": "0.1 µM", "inhibition": "2.2%"}
{"SMILES": "O=C(Nc1ccc(OC(F)(F)F)cc1)Nc1cccc(C(=O)Nc2ccc3[nH]ncc3c2)c1", "observed": "enzyme activity", "mode": "inhibitor", "technique": "FRET", "tested at": "1 µM", "inhibition": "14.5%"}
{"SMILES": "COc1cc2ncnc(Nc3ccc(Oc4ccccc4)cc3C)c2cc1OC", "observed": "enzyme activity", "mode": "inhibitor", "tested at": "1 µM", "inhibition": "11%"}
{"SMILES": "CNC(=O)c1cc(Oc2ccc(NC(=O)Nc3ccc(Cl)c(C(F)(F)F)c3)cc2)ccn1", "observed": "cell-free assay", "tested at": "0.3 µM", "inhibition": "14%"}
{"SMILES": "O=C(Nc1ccc(Cl)cc1)Nc1cccc(C(=O)Nc2ccc3[nH]ncc3c2)c1", "observed": "enzyme activity", "mode": "inhibitor", "technique": "FRET", "tested at": "1 µM", "inhibition": "18.8%"}
